Columns and labels:
PWR-1E = assay: Antiproliferative activity against human PWR-1E cells after 3 days by WST-1 assay; assay type: cell-based; settings: 72 h
How it was run: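 PWR-1E non-neoplastic prostate epithelial cells grown in keratinocyte serum-free medium with bovine pituitary extract and recombinant human EGF. WST-1 proliferation read-out after 3 days of exposure.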

PC-3 [1] = assay: Induction of apoptosis in human PC3 cells assessed as viable cells at 5 uM after 16 hrs by F2N12S orange and SYTOX green double staining based flow cytometry (reference value: 95%); assay type: functional; settings: PC-3, 16 h, read-out: Activity
PC-3 [2] = assay: Induction of apoptosis in human PC3 cells assessed as apoptotic cells at 5 uM after 16 hrs by F2N12S orange and SYTOX green double staining based flow cytometry (reference value: 2 to 3%); assay type: functional
PC-3 [3] = assay: Induction of apoptosis in human PC3 cells assessed as necrotic cells at 5 uM after 16 hrs by F2N12S orange and SYTOX green double staining based flow cytometry (reference value: 2 to 3%); assay type: functional
PC-3 [4] = assay: Induction of apoptosis in human PC3 cells assessed as viable cells at 10 uM after 16 hrs by F2N12S orange and SYTOX green double staining based flow cytometry (reference value: 95%); assay type: functional; settings: PC-3, 16 h, read-out: Activity
PC-3 [5] = assay: Induction of apoptosis in human PC3 cells assessed as apoptotic cells at 10 uM after 16 hrs by F2N12S orange and SYTOX green double staining based flow cytometry (reference value: 2 to 3%); assay type: functional
PC-3 [6] = assay: Induction of apoptosis in human PC3 cells assessed as necrotic cells at 10 uM after 16 hrs by F2N12S orange and SYTOX green double staining based flow cytometry (reference value: 2 to 3%); assay type: functional
PC-3 [7] = assay: Induction of apoptosis in human PC3 cells assessed as viable cells at 20 uM after 16 hrs by F2N12S orange and SYTOX green double staining based flow cytometry (reference value: 95%); assay type: functional; settings: PC-3, 16 h, read-out: Activity
PC-3 [8] = assay: Induction of apoptosis in human PC3 cells assessed as apoptotic cells at 20 uM after 16 hrs by F2N12S orange and SYTOX green double staining based flow cytometry (reference value: 2 to 3%); assay type: functional
PC-3 [9] = assay: Induction of apoptosis in human PC3 cells assessed as necrotic cells at 20 uM after 16 hrs by F2N12S orange and SYTOX green double staining based flow cytometry (reference value: 2 to 3%); assay type: functional
PC-3 [10] = assay: Induction of apoptosis in human PC3 cells assessed as viable cells at 30 uM after 16 hrs by F2N12S orange and SYTOX green double staining based flow cytometry (reference value: 95%); assay type: functional; settings: PC-3, 16 h, read-out: Activity
PC-3 [11] = assay: Induction of apoptosis in human PC3 cells assessed as apoptotic cells at 30 uM after 16 hrs by F2N12S orange and SYTOX green double staining based flow cytometry (reference value: 2 to 3%); assay type: functional
PC-3 [12] = assay: Induction of apoptosis in human PC3 cells assessed as necrotic cells at 30 uM after 16 hrs by F2N12S orange and SYTOX green double staining based flow cytometry (reference value: 2 to 3%); assay type: functional
PC-3 [13] = assay: Induction of apoptosis in human PC3 cells assessed as viable cells at 40 uM after 16 hrs by F2N12S orange and SYTOX green double staining based flow cytometry (reference value: 95%); assay type: functional; settings: PC-3, 16 h, read-out: Activity
PC-3 [14] = assay: Induction of apoptosis in human PC3 cells assessed as apoptotic cells at 40 uM after 16 hrs by F2N12S orange and SYTOX green double staining based flow cytometry (reference value: 2 to 3%); assay type: functional
PC-3 [15] = assay: Induction of apoptosis in human PC3 cells assessed as necrotic cells at 40 uM after 16 hrs by F2N12S orange and SYTOX green double staining based flow cytometry (reference value: 2 to 3%); assay type: functional

| SMILES | IC50 (PWR-1E) [µM] | viability at 5 µM (PC-3 [1]) [%] | Activity (PC-3 [2]) [%] | Activity (PC-3 [3]) [%] | viability at 10 µM (PC-3 [4]) [%] | Activity (PC-3 [5]) [%] | Activity (PC-3 [6]) [%] | viability at 20 µM (PC-3 [7]) [%] | Activity (PC-3 [8]) [%] | Activity (PC-3 [9]) [%] | viability at 30 µM (PC-3 [10]) [%] | Activity (PC-3 [11]) [%] | Activity (PC-3 [12]) [%] | viability at 40 µM (PC-3 [13]) [%] | Activity (PC-3 [14]) [%] | Activity (PC-3 [15]) [%] |
| --- | --- | --- | --- | --- | --- | --- | --- | --- | --- | --- | --- | --- | --- | --- | --- | --- |
| COc1cc(/C=C/C(=O)CC(=O)/C=C/c2ccc(O)c(OC)c2)ccc1O [CURCUMIN] | 8.14 | – | – | – | – | – | – | – | – | – | – | – | – | – | – | – |
| CN[C@@H]1C[C@H]2O[C@@](C)([C@@H]1OC)n1c3ccccc3c3c4c(c5c6ccccc6n2c5c31)C(=O)NC4 [STAUROSPORINE] | – | 87 | 9 | 4 | 84 | 10 | 6 | 68 | 24 | 8 | 46 | 47 | 8 | 31 | 60 | 9 |

— ChEMBL document CHEMBL4052613, “Structure-activity relationship studies of 1,7-diheteroarylhepta-1,4,6-trien-3-ones with two different terminal rings in prostate epithelial cell models” (Eur J Med Chem, 2017)
